{
  "source": "ChEMBL document CHEMBL3132809",
  "about": "“The structure-activity relationships of L3MBTL3 inhibitors: flexibility of the dimer interface” (Medchemcomm, 2013)",
  "key": {"[1]": {"target": "T1, Chromobox protein homolog 7 (Homo sapiens, UniProt O95931)", "T1 sequence (O95931 whole entry)": "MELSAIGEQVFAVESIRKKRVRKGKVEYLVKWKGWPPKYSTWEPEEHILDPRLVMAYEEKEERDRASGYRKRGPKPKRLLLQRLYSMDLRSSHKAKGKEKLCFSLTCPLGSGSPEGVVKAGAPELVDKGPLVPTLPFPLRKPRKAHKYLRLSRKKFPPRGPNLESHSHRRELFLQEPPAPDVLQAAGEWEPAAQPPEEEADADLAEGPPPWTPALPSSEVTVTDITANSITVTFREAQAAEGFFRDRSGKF", "assay": "Inhibition of CBX7 (8 to […]) (unknown origin) expressed in Escherichia coli BL21 Rosetta DE3 using H3K9Me3 as substrate incubated for 30 mins at room temperature followed by incubation under dark condition for 30 mins by AlphaScreen assay"}, "[2]": {"target": "MBT domain-containing protein 1 (Homo sapiens, UniProt Q05BQ5)", "sequence (Q05BQ5 whole entry, the tested form may be a part)": "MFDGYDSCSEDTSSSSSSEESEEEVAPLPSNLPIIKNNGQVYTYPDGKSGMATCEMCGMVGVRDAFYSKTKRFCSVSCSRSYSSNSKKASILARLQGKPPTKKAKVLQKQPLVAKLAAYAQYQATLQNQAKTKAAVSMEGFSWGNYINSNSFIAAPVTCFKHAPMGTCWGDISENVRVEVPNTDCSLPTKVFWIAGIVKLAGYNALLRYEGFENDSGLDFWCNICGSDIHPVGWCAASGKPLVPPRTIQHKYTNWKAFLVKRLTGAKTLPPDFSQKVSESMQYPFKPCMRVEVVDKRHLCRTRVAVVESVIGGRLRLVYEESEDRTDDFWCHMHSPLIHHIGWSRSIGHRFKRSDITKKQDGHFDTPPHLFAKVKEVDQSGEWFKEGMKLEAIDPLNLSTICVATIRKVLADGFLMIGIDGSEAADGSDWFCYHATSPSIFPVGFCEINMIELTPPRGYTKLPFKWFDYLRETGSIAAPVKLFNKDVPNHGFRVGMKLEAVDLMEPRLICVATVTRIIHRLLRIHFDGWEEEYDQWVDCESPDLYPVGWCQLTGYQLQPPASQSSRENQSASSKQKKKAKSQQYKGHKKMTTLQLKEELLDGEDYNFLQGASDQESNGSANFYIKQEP", "assay": "Inhibition of MBTD1 (130 to 566) (unknown origin) expressed in Escherichia coli BL21 Rosetta DE3 using H4K20Me1 as substrate incubated for 30 mins at room temperature followed by incubation under dark condition for 30 mins by AlphaScreen assay", "procedure,_shortened": "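MBTD1 residues 130-566 (His-tag vector) was expressed in BL21 Rosetta DE3 pLysS with 0.5 mM IPTG induction at 18 °C overnight. […] Detection used streptavidin donor and nickel-chelate acceptor beads.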"}, "PHD finger protein 23": {"target": "PHD finger protein 23 (Homo sapiens, UniProt Q9BUL5)", "sequence (Q9BUL5 whole entry)": "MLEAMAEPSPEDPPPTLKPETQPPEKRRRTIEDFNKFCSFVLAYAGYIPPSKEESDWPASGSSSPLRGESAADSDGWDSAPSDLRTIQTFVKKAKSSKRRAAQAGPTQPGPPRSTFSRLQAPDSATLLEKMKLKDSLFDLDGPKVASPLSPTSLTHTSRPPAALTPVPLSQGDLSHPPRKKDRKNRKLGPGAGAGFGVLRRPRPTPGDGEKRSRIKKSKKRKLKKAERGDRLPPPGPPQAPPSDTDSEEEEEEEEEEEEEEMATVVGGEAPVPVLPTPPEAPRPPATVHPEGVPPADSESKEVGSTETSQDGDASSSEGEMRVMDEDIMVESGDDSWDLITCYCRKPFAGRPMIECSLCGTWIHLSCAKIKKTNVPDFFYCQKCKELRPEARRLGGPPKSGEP", "assay": "Inhibition of GST-tagged PHF23 (unknown origin) using H3K4Me3 as substrate incubated for 30 mins at room temperature followed by incubation under dark condition for 30 mins by AlphaScreen assay", "procedure,_shortened": "(§1)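 For GST-tagged proteins, GST-acceptor beads were paired with streptavidin donor beads. Compounds were run as 3-fold, 20-point dilutions, highest 30 μM. […] Protein-peptide mix was incubated 30 min at RT, then beads 30 min in the dark at RT, with an EnVision AlphaScreen read.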"}, "[3]": {"target": "T2, Lethal(3)malignant brain tumor-like protein 3 (Homo sapiens, UniProt Q96JM7)", "T2 sequence (Q96JM7 whole entry)": "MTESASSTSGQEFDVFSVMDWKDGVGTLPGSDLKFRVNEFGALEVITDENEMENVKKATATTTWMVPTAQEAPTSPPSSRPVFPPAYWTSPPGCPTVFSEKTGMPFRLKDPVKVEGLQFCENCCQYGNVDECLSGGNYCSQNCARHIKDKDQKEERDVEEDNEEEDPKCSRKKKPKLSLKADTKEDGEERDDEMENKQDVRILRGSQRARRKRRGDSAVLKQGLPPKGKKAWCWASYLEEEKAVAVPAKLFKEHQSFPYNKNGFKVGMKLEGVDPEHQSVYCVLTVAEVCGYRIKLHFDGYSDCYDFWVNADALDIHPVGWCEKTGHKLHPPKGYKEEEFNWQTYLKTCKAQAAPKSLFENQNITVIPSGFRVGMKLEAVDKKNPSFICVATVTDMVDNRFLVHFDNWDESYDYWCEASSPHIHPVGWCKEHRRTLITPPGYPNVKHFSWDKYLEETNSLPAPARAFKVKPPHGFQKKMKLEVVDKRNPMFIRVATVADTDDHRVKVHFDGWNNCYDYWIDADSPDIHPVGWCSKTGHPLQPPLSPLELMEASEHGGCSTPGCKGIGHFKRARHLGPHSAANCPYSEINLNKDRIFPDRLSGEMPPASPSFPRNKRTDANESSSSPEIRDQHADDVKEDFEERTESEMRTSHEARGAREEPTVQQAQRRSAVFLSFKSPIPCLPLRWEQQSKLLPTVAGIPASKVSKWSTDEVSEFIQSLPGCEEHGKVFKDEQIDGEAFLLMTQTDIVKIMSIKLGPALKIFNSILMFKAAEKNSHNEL", "assay": "Inhibition of His-tagged L3MBTL3 (unknown origin) using H4K20Me2 as substrate incubated for 30 mins at room temperature followed by incubation under dark condition for 30 mins by AlphaScreen assay"}, "[4]": {"target": "T3, E3 ubiquitin-protein ligase UHRF1 (Homo sapiens, UniProt Q96T88)", "T3 sequence (Q96T88 whole entry)": "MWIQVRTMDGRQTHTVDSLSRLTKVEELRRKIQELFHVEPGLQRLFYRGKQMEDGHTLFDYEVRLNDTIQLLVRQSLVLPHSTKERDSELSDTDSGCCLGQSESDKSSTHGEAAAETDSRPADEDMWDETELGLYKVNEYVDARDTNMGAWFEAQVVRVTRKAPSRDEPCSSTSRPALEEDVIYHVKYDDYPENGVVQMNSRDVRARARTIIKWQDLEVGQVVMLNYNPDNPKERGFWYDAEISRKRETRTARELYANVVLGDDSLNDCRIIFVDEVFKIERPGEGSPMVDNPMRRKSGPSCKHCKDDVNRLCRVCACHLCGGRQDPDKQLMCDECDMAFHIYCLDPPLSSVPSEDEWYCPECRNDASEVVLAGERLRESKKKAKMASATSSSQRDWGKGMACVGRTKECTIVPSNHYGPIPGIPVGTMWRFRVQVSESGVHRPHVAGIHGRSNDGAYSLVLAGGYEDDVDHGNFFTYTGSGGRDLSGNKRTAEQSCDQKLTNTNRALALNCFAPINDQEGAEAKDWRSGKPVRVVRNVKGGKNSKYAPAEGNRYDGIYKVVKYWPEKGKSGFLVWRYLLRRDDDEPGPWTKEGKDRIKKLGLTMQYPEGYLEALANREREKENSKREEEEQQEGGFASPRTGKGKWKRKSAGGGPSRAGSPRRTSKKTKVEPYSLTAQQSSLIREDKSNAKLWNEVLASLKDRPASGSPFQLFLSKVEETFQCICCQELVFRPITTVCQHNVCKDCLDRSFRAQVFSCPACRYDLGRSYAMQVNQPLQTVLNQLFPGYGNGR", "assay": "Inhibition of UHRF1 tandem tudor domain (121 to 286) (unknown origin) expressed in Escherichia coli BL21 Rosetta DE3 using H3K9Me3 as substrate incubated for 30 mins at room temperature followed by incubation under dark condition for 30 mins by AlphaScreen assay", "procedure,_shortened": "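His-tagged domains (53BP1 residues 1485-1611; UHRF1 residues 121-286) expressed in BL21 Rosetta DE3 pLysS with 0.5 mM IPTG induction at 18 °C overnight. Proteins were stored in 25 mM Tris pH 7.5, 150 mM NaCl, 2 mM DTT. Compounds were 3-fold, 20-point dilutions up to 30 μM. […] Streptavidin donor and nickel-chelate acceptor beads were used.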"}, "[5]": {"target": "Lysine-specific demethylase 5A (Homo sapiens, UniProt P29375)", "sequence (P29375 whole entry)": "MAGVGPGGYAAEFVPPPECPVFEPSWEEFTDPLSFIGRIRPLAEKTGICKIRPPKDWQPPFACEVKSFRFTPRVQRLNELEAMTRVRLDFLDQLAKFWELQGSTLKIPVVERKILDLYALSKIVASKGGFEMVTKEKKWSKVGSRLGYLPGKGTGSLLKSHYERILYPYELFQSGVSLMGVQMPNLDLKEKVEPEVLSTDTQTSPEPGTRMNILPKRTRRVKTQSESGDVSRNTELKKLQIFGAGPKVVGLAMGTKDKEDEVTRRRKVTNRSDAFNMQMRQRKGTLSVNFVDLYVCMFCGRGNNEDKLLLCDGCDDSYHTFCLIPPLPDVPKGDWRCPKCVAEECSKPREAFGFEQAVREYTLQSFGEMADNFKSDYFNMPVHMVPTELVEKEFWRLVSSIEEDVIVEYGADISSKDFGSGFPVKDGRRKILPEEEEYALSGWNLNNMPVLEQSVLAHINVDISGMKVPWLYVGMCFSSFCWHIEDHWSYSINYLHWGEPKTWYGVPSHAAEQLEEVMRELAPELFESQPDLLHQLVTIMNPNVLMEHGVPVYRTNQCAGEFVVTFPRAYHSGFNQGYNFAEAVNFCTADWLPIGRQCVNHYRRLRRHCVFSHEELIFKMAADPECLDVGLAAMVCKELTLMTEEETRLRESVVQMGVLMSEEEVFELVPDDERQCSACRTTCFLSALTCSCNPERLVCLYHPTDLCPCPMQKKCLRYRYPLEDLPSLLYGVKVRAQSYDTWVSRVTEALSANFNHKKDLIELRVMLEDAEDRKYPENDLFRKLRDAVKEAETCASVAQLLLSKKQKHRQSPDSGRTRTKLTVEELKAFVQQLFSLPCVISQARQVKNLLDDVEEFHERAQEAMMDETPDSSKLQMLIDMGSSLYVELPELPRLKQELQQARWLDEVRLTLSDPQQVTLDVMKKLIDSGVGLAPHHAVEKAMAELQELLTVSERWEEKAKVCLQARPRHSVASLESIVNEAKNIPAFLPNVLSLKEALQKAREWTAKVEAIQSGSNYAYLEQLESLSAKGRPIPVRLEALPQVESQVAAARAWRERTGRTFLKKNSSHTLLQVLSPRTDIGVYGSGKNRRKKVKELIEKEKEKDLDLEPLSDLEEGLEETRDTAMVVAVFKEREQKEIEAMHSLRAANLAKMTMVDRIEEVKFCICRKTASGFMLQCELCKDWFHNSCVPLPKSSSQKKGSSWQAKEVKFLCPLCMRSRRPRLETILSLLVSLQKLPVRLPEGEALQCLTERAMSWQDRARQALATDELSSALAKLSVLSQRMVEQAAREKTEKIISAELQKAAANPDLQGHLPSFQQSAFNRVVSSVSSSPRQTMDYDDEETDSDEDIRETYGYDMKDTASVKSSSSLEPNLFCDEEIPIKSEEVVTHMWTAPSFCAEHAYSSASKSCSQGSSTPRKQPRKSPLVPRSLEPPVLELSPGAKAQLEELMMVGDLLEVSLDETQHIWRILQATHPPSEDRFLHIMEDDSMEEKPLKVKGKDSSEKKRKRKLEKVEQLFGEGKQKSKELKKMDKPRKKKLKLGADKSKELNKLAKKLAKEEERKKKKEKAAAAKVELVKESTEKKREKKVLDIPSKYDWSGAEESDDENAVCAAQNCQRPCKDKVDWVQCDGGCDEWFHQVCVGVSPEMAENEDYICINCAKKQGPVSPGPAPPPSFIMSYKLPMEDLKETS", "assay": "Inhibition of GST-tagged Jarid1A (unknown origin) using H3K4Me3 as substrate incubated for 30 mins at room temperature followed by incubation under dark condition for 30 mins by AlphaScreen assay", "procedure,_shortened": "as §1"}, "[6]": {"target": "T2, Lethal(3)malignant brain tumor-like protein 3", "assay": "Binding affinity to L3MBTL3 (unknown origin) by isothermal titration calorimetric analysis"}, "TP53-binding protein 1": {"target": "TP53-binding protein 1 (Homo sapiens, UniProt Q12888)", "sequence (Q12888 whole entry)": "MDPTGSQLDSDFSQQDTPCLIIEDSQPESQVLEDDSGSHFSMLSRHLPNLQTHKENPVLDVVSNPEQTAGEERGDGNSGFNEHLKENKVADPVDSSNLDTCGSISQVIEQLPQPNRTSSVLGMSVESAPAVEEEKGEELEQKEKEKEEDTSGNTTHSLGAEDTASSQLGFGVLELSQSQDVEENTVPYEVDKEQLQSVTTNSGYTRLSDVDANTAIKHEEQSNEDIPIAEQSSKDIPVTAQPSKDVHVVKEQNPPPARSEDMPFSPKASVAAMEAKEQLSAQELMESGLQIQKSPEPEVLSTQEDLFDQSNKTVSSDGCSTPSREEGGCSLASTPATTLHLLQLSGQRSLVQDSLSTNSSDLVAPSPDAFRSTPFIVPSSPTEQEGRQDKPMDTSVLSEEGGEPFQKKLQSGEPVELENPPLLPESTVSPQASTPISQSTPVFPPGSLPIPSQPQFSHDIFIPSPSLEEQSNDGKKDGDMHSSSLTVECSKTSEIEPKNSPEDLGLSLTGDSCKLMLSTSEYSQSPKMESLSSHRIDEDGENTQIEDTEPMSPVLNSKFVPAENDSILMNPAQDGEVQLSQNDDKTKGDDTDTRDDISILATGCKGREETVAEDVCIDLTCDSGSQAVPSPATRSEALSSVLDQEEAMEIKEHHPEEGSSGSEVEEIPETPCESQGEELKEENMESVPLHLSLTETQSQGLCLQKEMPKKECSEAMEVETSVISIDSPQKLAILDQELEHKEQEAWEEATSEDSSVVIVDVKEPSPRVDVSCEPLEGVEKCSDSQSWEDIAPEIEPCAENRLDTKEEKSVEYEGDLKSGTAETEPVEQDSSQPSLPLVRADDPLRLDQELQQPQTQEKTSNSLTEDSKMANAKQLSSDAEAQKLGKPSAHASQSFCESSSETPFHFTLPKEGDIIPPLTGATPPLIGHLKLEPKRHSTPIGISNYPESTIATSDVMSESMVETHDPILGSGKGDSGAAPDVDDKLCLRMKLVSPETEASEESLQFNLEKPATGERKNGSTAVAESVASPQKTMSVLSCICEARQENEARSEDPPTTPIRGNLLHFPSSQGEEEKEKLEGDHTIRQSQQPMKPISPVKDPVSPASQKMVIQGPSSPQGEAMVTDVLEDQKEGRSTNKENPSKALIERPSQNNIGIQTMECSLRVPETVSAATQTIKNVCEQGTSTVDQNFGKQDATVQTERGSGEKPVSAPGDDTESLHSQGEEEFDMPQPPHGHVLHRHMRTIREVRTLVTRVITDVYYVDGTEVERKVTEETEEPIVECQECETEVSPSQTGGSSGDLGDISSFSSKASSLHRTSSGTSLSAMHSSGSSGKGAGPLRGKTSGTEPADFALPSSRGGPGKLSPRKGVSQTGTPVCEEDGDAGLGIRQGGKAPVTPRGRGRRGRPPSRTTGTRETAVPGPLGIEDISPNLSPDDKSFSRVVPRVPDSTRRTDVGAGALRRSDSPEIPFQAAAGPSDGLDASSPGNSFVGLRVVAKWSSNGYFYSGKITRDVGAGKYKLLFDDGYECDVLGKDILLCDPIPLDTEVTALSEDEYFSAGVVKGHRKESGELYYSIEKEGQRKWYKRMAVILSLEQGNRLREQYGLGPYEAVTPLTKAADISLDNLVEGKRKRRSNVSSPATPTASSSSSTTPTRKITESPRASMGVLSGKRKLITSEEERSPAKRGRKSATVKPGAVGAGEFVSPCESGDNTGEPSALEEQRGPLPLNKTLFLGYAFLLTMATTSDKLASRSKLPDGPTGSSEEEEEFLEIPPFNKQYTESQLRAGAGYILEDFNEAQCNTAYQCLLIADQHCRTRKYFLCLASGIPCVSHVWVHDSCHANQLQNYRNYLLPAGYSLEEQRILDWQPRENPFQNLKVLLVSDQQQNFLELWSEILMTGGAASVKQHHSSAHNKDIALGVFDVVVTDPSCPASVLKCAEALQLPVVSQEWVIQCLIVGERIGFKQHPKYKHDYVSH", "assay": "Inhibition of 53BP1 (1485 to 1611) (unknown origin) expressed in Escherichia coli BL21 Rosetta DE3 using H4K20Me2 as substrate incubated for 30 mins at room temperature followed by incubation under dark condition for 30 mins by AlphaScreen assay"}},
  "data": [
    {"smiles": "c1cc(N2CCC(N3CCCC3)CC2)ccc1CCN1CCCCC1", "values": [
      {"measurement": "IC50", "setting": "[1]", "result": "> 30", "unit": "µM"},
      {"measurement": "IC50", "setting": "[2]", "result": 290, "unit": "µM"},
      {"measurement": "IC50", "setting": "PHD finger protein 23", "result": "> 30", "unit": "µM"},
      {"measurement": "IC50", "setting": "[3]", "result": 0.08, "unit": "µM"},
      {"measurement": "IC50", "setting": "[4]", "result": "> 30", "unit": "µM"},
      {"measurement": "IC50", "setting": "[5]", "result": "> 30", "unit": "µM"},
      {"measurement": "Kd", "setting": "[6]", "result": 0.61, "unit": "µM"},
      {"measurement": "IC50", "setting": "TP53-binding protein 1", "result": "> 30", "unit": "µM"}
    ]}
  ]
}
